Measurements gathered from unrelated publications.
Each line is one published result; the experiments were not run side by side.
Target: Serine/threonine-protein kinase PAK 2 (PAK2, Homo sapiens, UniProt Q13177)

CC/C(=N\NC(=O)NCc1cccc(O)c1)c1ccc(O)c(C)c1O — inhibition (enzyme activity; inhibitor; 0.1 µM): 3%
CS(=O)(=O)Nc1cccc(-c2csc(NC(=O)CSc3nc4nccnc4c(=O)n3CCc3ccccc3)n2)c1 — inhibition (enzyme activity; inhibitor; 10 µM): 3%
Cc1ccc(C(=O)Nc2ccc(CN3CCN(C)CC3)c(C(F)(F)F)c2)cc1C#Cc1cnc2cccnn12 — remaining activity (enzyme activity; inhibitor; 23.5 nM): 70%
O=S(=O)(NC1CCC(c2cc(F)ccc2F)(S(=O)(=O)c2ccc(Cl)cc2)CC1)C(F)(F)F (centres unmarked) — remaining binding (cell-free assay; competition with immobilised ligand; 1 µM): 100%
C#Cc1cccc(Nc2ncnc3cc(OCCOC)c(OCCOC)cc23)c1 — remaining signal (cell-free assay; 0.5 µM): 99.1%
COc1cc(Cl)c(C(=O)N[C@@H](CN[C@H]2CC[C@@H](N)CC2)Cc2ccc(C#N)cc2)cc1-c1ccc(CN[C@H](C)c2ccc(C)cc2)o1 — remaining activity (enzyme activity; inhibitor; 1 µM): 98%
O=C1NC(=O)c2cc(Nc3ccc(F)cc3)c(Nc3ccc(F)cc3)cc21 — remaining signal (cell-free assay; 0.5 µM): 98.5%
COc1ccc2c(c1)O[C@H](c1ccc(OC)c(OC)c1)C[C@@H]2NC(=O)C1(c2ccc3c(c2)OC(F)(F)O3)CC1 — remaining binding (cell-free assay; competition with immobilised ligand; 1 µM): 100%
CC(C)(C)c1nc2c(s1)c1nc(N)ncc1c1ccc(NS(=O)(=O)c3c(F)cccc3F)c(F)c12 — remaining activity (enzyme activity; inhibitor; radiometric; 1 µM): 102%
CO[C@@H](C)c1c(Nc2ccc([C@H](N(C)C(=O)C3CCS(=O)(=O)CC3)C(F)(F)F)cc2)cnc2cc(Cl)nn12 — remaining binding (cell-free assay; competition with immobilised ligand; 1 µM): 76%
CCN(CC)c1ccc(C2=NNC(=O)CC2C)cc1[N+](=O)[O-] (centres unmarked) — remaining activity (enzyme activity; inhibitor; 10 µM): 98%
CNCc1ccc(-c2cc(-c3nc(-c4ccc(S(=O)(=O)C(C)C)cc4)cnc3N)on2)cc1 — inhibition (enzyme activity; inhibitor; 2 µM): 6%
CCN(CC)CCNC(=O)c1c(C)[nH]c(/C=C2\C(=O)Nc3ccc(F)cc32)c1C — inhibition (enzyme activity; inhibitor; 10 µM): 8%
CC(C)(O)[C@H]1CC[C@H](Nc2ccc3ncc(-c4cccc(C(F)(F)F)c4)n3n2)CC1 — remaining activity (enzyme activity; inhibitor; 1 µM): 93.4%
CCCOc1ccc(OC)c(F)c1C(=O)c1ccc(C(=O)N[C@@H]2CNC[C@H]2NC(=O)c2ccc3[nH]ncc3c2)cc1 — remaining activity (enzyme activity; inhibitor; 10 µM): 74%
COc1cc(Nc2cnc(C#N)c(O[C@H](C)CN(C)C)n2)ncc1-c1cnn(C)c1 — remaining activity (enzyme activity; inhibitor; radiometric; 10 µM): 70%
Oc1cccc(-c2nc(N3CCOCC3)c3oc4ncccc4c3n2)c1 — remaining activity (enzyme activity; inhibitor; 10 µM): 106%
CN1CC(Oc2cnc(C#N)cc2-c2ccn3nc(NC(=O)C4CC4)cc3c2)C1 — inhibition (enzyme activity; inhibitor; 1 µM): -7%
O=C(Nc1cnn(-c2csc(C(=O)NC3COC3)c2)c1)Nc1ccccc1Cl — remaining activity (enzyme activity; inhibitor; 5 µM): 90.1%
CNc1cccc2cc(C(=O)Nc3ccc(C(=O)O)cc3)c(=O)[nH]c12 — inhibition (enzyme activity; inhibitor; 10 µM): 20%
Cc1ccc(Nc2nccc(N(C)c3ccc4c(C)n(C)nc4c3)n2)cc1S(N)(=O)=O — inhibition (enzyme activity; inhibitor; 10 µM): 24%
CNC(=O)c1cc(Oc2ccc(NC(=O)Nc3ccc(Cl)c(C(F)(F)F)c3)cc2)ccn1 — remaining signal (cell-free assay; 0.5 µM): 101%
O=C(Nc1cnc(Oc2ccc(F)cc2)nc1)N1CCc2ncccc2[C@@H]1c1ccc(F)cc1 — remaining binding (cell-free assay; competition with immobilised ligand; 1 µM): 59%
Cc1ccc(C(=O)NCc2ccsc2)cc1C#Cc1cn(C(C)C)c2ncnc(N)c12 — activity vs control (enzyme activity; inhibitor; 1 µM): 79%
Cc1nc(N2CC[C@@H](O)C2)ncc1-c1cc(C(F)(F)F)cc2[nH]ncc12 — remaining binding (cell-free assay; competition with immobilised ligand; 1 µM): 100%
COc1cc2ncnc(Nc3ccc(Oc4ccccc4)cc3C)c2cc1OC — inhibition (enzyme activity; inhibitor; 1 µM): 2%
CSc1cccnc1N1CCN(Cc2nc3ccccc3[nH]2)CC1 — remaining binding (cell-free assay; competition with immobilised ligand; 1 µM): 100%
Cc1cnc(NC2CCOCC2)nc1-n1cnc(C(=O)NC(CN)c2cc(F)cc(Cl)c2)c1 (centres unmarked) — remaining activity (enzyme activity; inhibitor; radiometric; 1 µM): 77%
Nc1cnc(N2CCc3cc(S(=O)(=O)Nc4c(F)cc(Cl)cc4F)cc(N4CCCC4=O)c32)nc1 — remaining binding (cell-free assay; competition with immobilised ligand; 1 µM): 78%
COc1cc2ncnc(Nc3ccc(F)c(Cl)c3)c2cc1OCCCN1CCOCC1 — remaining signal (cell-free assay; 0.5 µM): 100%
Cc1c(NC(=O)c2cc(C(N)=O)nc3cc(F)ccc23)c(C(F)(F)F)nn1Cc1ccc(C#N)cc1 — remaining binding (cell-free assay; competition with immobilised ligand; 1 µM): 88%
FC(F)(F)Oc1cccc(-c2cnc3ccc(-c4ccncc4)nn23)c1 — activity vs control (enzyme activity; inhibitor; radiometric; 1 µM): 95%
